Laboratory results reported in ChEMBL document CHEMBL2384938, “Discovery of a New Class of Potent MMP Inhibitors by Structure-Based Optimization of the Arylsulfonamide Scaffold” (ACS Med Chem Lett, 2013).

How the values were obtained:
[1] = biological target: T1, Interstitial collagenase (Homo sapiens, UniProt P03956); assay: Inhibition of MMP1 (unknown origin)-mediated Mca-Pro-Leu-Gly-Leu-Dpa-Ala-Arg-NH2 by fluorimetric assay
T1 sequence (P03956 whole entry): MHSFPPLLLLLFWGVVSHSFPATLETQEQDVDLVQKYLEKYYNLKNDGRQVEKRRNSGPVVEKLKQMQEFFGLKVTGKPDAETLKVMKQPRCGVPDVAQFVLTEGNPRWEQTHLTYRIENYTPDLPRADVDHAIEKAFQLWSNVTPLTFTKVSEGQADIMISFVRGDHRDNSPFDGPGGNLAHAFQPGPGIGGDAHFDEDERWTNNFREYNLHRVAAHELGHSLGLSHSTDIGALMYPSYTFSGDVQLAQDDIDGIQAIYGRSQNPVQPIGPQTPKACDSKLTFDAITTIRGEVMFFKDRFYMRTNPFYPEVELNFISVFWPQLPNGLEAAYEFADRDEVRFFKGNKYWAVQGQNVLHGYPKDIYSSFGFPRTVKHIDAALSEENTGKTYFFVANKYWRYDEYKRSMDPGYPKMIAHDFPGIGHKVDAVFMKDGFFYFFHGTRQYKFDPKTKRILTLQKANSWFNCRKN
Outline: (§1)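 Activity read fluorimetrically; values reported as inhibition constants (Ki). The same assay format was used for each of MMP-1, -7, -8 and -13.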

[2] = biological target: Macrophage metalloelastase (Homo sapiens, UniProt P39900); assay: Inhibition of MMP12 (unknown origin)-mediated Mca-Pro-Leu-Gly-Leu-Dpa-Ala-Arg-NH2 by fluorimetric assay
[3] = biological target: T2, Matrilysin (Homo sapiens, UniProt P09237); assay: Inhibition of MMP7 (unknown origin)-mediated Mca-Pro-Leu-Gly-Leu-Dpa-Ala-Arg-NH2 by fluorimetric assay; outline: as §1
T2 sequence (P09237 whole entry): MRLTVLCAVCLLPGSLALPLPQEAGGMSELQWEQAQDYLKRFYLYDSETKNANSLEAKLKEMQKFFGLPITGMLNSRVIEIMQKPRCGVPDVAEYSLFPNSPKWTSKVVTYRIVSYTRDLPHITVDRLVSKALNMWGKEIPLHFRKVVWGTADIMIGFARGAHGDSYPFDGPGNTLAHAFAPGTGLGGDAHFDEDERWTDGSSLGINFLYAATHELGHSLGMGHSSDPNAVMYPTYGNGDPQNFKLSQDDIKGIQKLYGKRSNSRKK

[4] = biological target: Collagenase 3 (Homo sapiens, UniProt P45452); assay: Inhibition of MMP13 (unknown origin)-mediated Mca-Pro-Leu-Gly-Leu-Dpa-Ala-Arg-NH2 by fluorimetric assay; outline: as §1
[5] = biological target: Neutrophil collagenase (Homo sapiens, UniProt P22894); assay: Inhibition of MMP8 (unknown origin)-mediated Mca-Pro-Leu-Gly-Leu-Dpa-Ala-Arg-NH2 by fluorimetric assay; outline: as §1
Sequence of Neutrophil collagenase (P22894 whole entry): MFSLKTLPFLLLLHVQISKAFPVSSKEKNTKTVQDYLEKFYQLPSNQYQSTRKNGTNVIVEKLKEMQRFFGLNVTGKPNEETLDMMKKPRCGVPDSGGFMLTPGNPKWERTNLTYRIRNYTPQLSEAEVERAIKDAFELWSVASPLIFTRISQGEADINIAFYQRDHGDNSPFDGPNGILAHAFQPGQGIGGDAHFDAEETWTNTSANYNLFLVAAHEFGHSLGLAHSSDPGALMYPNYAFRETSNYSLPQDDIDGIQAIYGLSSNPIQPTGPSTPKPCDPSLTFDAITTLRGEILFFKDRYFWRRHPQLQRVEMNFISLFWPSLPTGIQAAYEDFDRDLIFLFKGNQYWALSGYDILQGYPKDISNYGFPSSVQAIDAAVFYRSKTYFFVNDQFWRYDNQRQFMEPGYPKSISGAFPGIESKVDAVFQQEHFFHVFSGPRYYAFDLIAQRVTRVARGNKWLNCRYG

Sequence of Macrophage metalloelastase (P39900 whole entry): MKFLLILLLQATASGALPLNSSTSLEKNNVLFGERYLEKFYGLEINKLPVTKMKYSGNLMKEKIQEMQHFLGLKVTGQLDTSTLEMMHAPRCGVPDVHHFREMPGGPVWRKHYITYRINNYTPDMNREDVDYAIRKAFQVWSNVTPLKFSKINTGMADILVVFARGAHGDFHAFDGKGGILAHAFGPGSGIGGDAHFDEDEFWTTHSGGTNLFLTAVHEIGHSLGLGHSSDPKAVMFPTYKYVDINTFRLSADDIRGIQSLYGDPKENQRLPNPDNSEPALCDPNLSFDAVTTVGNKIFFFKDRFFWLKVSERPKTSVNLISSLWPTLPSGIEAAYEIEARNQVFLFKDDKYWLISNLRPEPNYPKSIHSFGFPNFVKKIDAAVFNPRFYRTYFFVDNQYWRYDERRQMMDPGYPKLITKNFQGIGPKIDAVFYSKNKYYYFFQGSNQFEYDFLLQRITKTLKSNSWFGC

| SMILES | Ki [1] [nM] | Ki [2] [nM] | Ki [3] [nM] | Ki [4] [nM] | Ki [5] [nM] |
| --- | --- | --- | --- | --- | --- |
| O=C(CNS(=O)(=O)c1ccccc1)NO | 3400 | 62 | 4000 | 42 | 240 |
| O=C(CNS(=O)(=O)CCc1ccccc1)NO | 5700 | 23 | 10700 | 49 | 75 |
| O=C(NO)[C@H]1CCCN1S(=O)(=O)CCc1ccccc1 | 1800 | 16 | 7000 | 14 | 43 |
| COc1ccc(CCS(=O)(=O)NCC(=O)NO)cc1 | – | 10 | – | 12 | 14 |
| O=C(CNS(=O)(=O)CCc1ccc(Oc2ccccc2)cc1)NO | – | 10 | – | 19 | 32 |
| O=C(O)CNS(=O)(=O)CCc1ccc(-c2ccccc2)cc1 | – | 7 | – | 5 | 7 |
| O=C(CNS(=O)(=O)CCc1ccc2c(c1)OCO2)NO | 19700 | 15 | 18500 | 35 | 20 |
| O=C(O)CNS(=O)(=O)CCc1ccc(Cl)s1 | – | 272 | – | 323 | 364 |
| O=C(NO)[C@@H]1CCCN1S(=O)(=O)CCc1ccc(Cl)s1 | – | 9 | – | 3 | 6 |

Results, then the compound that gave them:

| Ki [1] [nM] | Ki [2] [nM] | Ki [3] [nM] | Ki [4] [nM] | Ki [5] [nM] | SMILES |
| --- | --- | --- | --- | --- | --- |
| 365 | 18000 | – | – | – | O=C(O)CNS(=O)(=O)c1ccc(-c2ccccc2)cc1 |
| – | 1 | – | 1 | 4 | COc1ccc(CCS(=O)(=O)N2CCC[C@H]2C(=O)NO)cc1 |
| – | 5 | – | 10 | 98 | O=C(NO)[C@H]1CCCN1S(=O)(=O)CCc1ccc(Oc2ccccc2)cc1 |
| 7000 | 5 | 6000 | 10 | 13 | O=C(NO)[C@@H]1CCCN1S(=O)(=O)CCc1ccc2c(c1)OCO2 |
| – | 6 | – | 6 | 37 | O=C(CNS(=O)(=O)CCc1ccc(Cl)s1)NO |
| – | 672 | – | 175 | 275 | O=C(O)[C@@H]1CCCN1S(=O)(=O)c1ccc(Cl)s1 |
| 365 | 2 | 5000 | 2 | 9 | O=C(CNS(=O)(=O)c1ccc(-c2ccccc2)cc1)NO |
| – | 20 | 4000 | – | – | COc1ccc(S(=O)(=O)NCC(=O)NO)cc1 |
| – | 2 | – | 1 | 3 | O=C(NO)C1CCCN1S(=O)(=O)CCc1ccc(-c2ccccc2)cc1 (single isomer, unassigned) |
